Measurements taken from ChEMBL document CHEMBL3808357, “Discovery of N-(3-((1-Isonicotinoylpiperidin-4-yl)oxy)-4-methylphenyl)-3-(trifluoromethyl)benzamide (CHMFL-KIT-110) as a Selective, Potent, and Orally Available Type II c-KIT Kinase Inhibitor for Gastrointestinal Stromal Tumors (GISTs)” (J Med Chem, 2016).
The source made the active and inactive calls. The rule behind the calls is not given here.

What was measured:
[1] = target: Mast/stem cell growth factor receptor Kit (Homo sapiens) (UniProt P10721); assay: Inhibition of cKIT autophosphorylation at Y703 in human GIST882 cells up to 10 uM after 2 hrs by Western blot analysis; type: cell-based
[2] = target: Mast/stem cell growth factor receptor Kit (Homo sapiens) (UniProt P10721); assay: Inhibition of cKIT in human GIST882 cells assessed as suppression of ERK phosphorylation at T202/Y204 up to 10 uM after 2 hrs by Western blot analysis; type: cell-based
[3] = target: Mast/stem cell growth factor receptor Kit (Homo sapiens) (UniProt P10721); assay: Inhibition of cKIT autophosphorylation at Y823 in human GIST48B cells up to 10 uM after 2 hrs by Western blot analysis; type: cell-based
[4] = target: Mast/stem cell growth factor receptor Kit (Homo sapiens) (UniProt P10721); assay: Inhibition of cKIT in human GIST48B cells assessed as suppression of ERK phosphorylation at T202/Y204 up to 10 uM after 2 hrs by Western blot analysis; type: cell-based
[5] = target: Mast/stem cell growth factor receptor Kit (Homo sapiens) (UniProt P10721); assay: Inhibition of cKIT in human GIST48B cells assessed as suppression of STAT5 phosphorylation at Y694 up to 10 uM after 2 hrs by Western blot analysis; type: cell-based
[6] = target: Platelet-derived growth factor receptor alpha (Homo sapiens) (UniProt P16234); assay: Inhibition of PDGFRalpha phosphorylation at Y849 in human GIST48B cells up to 10 uM after 2 hrs by Western blot analysis; type: cell-based
Summary of the method: (§1)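 Cells were washed in cold PBS, lysed in RIPA and immunoblotted for phospho and total proteins, including pPDGFRα Y849/PDGFRβ Y857 and β-actin.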

GISTT1 [7] = assay: Induction of apoptosis in human GISTT1 cells assessed as caspase 3 cleavage up to 3 uM after 48 hrs by Western blot analysis; type: functional, cell-based
GIST882 = assay: Induction of apoptosis in human GIST882 cells assessed as PARP cleavage up to 3 uM after 72 hrs by Western blot analysis; type: functional, cell-based
GIST48B [8] = assay: Induction of apoptosis in human GIST48B cells assessed as caspase 3 cleavage up to 3 uM after 72 hrs by Western blot analysis; type: functional, cell-based
GIST48B [9] = assay: Induction of apoptosis in human GIST48B cells assessed as PARP cleavage up to 3 uM after 72 hrs by Western blot analysis; type: functional, cell-based
[10] = AUC(0 to t) in Sprague-Dawley rat plasma at 10 mg/kg, po; type: ADME, organism-based
Summary of the method: (§2)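 Male Sprague-Dawley rats, 8 weeks old, fasted overnight, dosed iv or orally. Formulation was 5% DMSO/40% PEG400/55% saline at 1 mg/mL. Blood (~0.2 mL) was drawn from the jugular vein into heparin. Sampling: iv at 1 min to 8 h; oral at 5 min to 24 h. Plasma was separated by centrifugation at 2−8 °C and stored at −80 °C.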

[11] = MRT(0 to t) in Sprague-Dawley rat plasma at 1 mg/kg, iv; type: ADME, organism-based
Summary of the method: (§3)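 Male Sprague–Dawley rats, 8 weeks old, six in total, fasted overnight; compound dissolved in 5% DMSO/40% PEG400/55% saline (1 mg/mL dosing solution), given iv or orally. About 0.2 mL jugular blood taken with heparin at 1 min–8 h (iv) or 5 min–24 h (oral); plasma separated at 2–8 °C and stored at −80 °C before analysis.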

[12] = MRT(0 to t) in Sprague-Dawley rat plasma at 10 mg/kg, po; type: ADME, organism-based; summary of the method: as §3
[13] = Tmax in Sprague-Dawley rat plasma at 10 mg/kg, po; type: ADME, organism-based; summary of the method: as §3
[14] = Apparent volume of distribution in Sprague-Dawley rat plasma at 1 mg/kg, iv; type: ADME, organism-based; conditions: read-out: Vz; summary of the method: as §2
[15] = Cmax in Sprague-Dawley rat plasma at 1 mg/kg, iv; type: ADME, organism-based; design: dose 1 mg/kg, route intravenous; summary of the method: as §2
[16] = Cmax in Sprague-Dawley rat plasma at 10 mg/kg, po; type: ADME, organism-based; design: dose 10 mg/kg, route oral; summary of the method: as §2
GISTT1 [17] = assay: Antitumor activity against human GISTT1 cells xenografted in nu/nu mouse assessed as suppression of proliferation at 25 to 100 mg/kg/day administered through oral gavage after 21 days by Ki67 assay; type: functional, organism-based
Summary of the method: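 Female nu/nu mice, 6 weeks old, received 5 × 10⁶ GIST-T1 cells in PBS/Matrigel (1:1) subcutaneously in the right flank. At 100−200 mm³, six mice per group were dosed daily by oral gavage at 25, 50 or 100 mg/kg/d in 0.5% methylcellulose/0.4% Tween80, or vehicle. Tumor volume was taken as (W²×L)/2, with body weight and tumor measured daily. Tumors were stained for Ki67 (IHC, 1:50 antibody) and by TUNEL.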

[18] = target: T1, Platelet-derived growth factor receptor beta (Homo sapiens, UniProt P09619); assay: Inhibition of PDGFRbeta phosphorylation at Y857 in human GISTT1 cells up to 10 uM after 2 hrs by Western blot analysis; type: cell-based; summary of the method: as §1
[19] = target: T1, Platelet-derived growth factor receptor beta; assay: Inhibition of PDGFRbeta phosphorylation at Y857 in human GIST882 cells up to 10 uM after 2 hrs by Western blot analysis; type: cell-based; summary of the method: as §1
[20] = target: Mast/stem cell growth factor receptor Kit (Homo sapiens) (UniProt P10721); assay: Inhibition of Tel-fused cKIT (unknown origin) transfected in mouse BAF3 cells assessed as decrease in cell proliferation after 72 hrs by celltiter-glo/CCK8 assay; type: cell-based
Summary of the method: (§4)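 Cells were seeded at 1 to 3 × 10⁴ cells/mL with serial compound concentrations and incubated 72 h at 37 °C, 5% CO₂. Viability was read by CellTiter-Glo luminescence or CCK-8 absorbance (450/655 nm). GI50 values are from triplicate testing. GIST-T1 and CHO were grown in DMEM/10% FBS; GIST-882, GIST-48B and MV4-11 in IMDM/10% FBS; other lines in RPMI 1640/10% FBS.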

[21] = test system: Mast/stem cell growth factor receptor Kit (Homo sapiens), P10721 [V559D]; assay: Inhibition of Tel-fused cKIT V559D mutant (unknown origin) transfected in mouse BAF3 cells assessed as decrease in cell proliferation after 72 hrs by celltiter-glo/CCK8 assay; type: cell-based
Summary of the method: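 Stable BaF3 lines made by retroviral transduction with mutagenized TEL-KIT MSCV vectors, puromycin selection 48 h, then gradual IL-3 withdrawal until IL-3-independent; grown in RPMI 1640 with 10% FBS. Cells at 1 to 3 × 10⁴ cells/mL exposed to a concentration series for 72 h; viability read by CellTiter-Glo luminescence or CCK-8 absorbance (450/655 nm); GI50 from triplicate testing.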

[22] = Antiproliferative activity against cKIT dependent human GISTT1 cells assessed as reduction in cell viability after 72 hrs by celltiter-glo/CCK8 assay; type: functional; conditions: GISTT1, 72 h; summary of the method: as §4
[23] = Antiproliferative activity against human BCR-ABL dependent MEG01 cells assessed as reduction in cell viability after 72 hrs by celltiter-glo/CCK8 assay; type: functional; conditions: MEG-01, 72 h
[24] = Antiproliferative activity against human U937 cells assessed as reduction in cell viability after 72 hrs by celltiter-glo/CCK8 assay; type: functional; conditions: U-937, 72 h; summary of the method: as §4
[25] = Antiproliferative activity against FLT3-ITD dependent human MOLM14 cells assessed as reduction in cell viability after 72 hrs by celltiter-glo/CCK8 assay; type: functional; conditions: MOLM-14, 72 h; summary of the method: as §4
[26] = target: Mast/stem cell growth factor receptor Kit (Homo sapiens) (UniProt P10721); assay: Inhibition of cKIT autophosphorylation at Y719 in human GISTT1 cells up to 10 uM after 2 hrs by Western blot analysis; type: cell-based

Sequence of Mast/stem cell growth factor receptor Kit (Homo sapiens) (P10721 whole entry, the tested form may be a part): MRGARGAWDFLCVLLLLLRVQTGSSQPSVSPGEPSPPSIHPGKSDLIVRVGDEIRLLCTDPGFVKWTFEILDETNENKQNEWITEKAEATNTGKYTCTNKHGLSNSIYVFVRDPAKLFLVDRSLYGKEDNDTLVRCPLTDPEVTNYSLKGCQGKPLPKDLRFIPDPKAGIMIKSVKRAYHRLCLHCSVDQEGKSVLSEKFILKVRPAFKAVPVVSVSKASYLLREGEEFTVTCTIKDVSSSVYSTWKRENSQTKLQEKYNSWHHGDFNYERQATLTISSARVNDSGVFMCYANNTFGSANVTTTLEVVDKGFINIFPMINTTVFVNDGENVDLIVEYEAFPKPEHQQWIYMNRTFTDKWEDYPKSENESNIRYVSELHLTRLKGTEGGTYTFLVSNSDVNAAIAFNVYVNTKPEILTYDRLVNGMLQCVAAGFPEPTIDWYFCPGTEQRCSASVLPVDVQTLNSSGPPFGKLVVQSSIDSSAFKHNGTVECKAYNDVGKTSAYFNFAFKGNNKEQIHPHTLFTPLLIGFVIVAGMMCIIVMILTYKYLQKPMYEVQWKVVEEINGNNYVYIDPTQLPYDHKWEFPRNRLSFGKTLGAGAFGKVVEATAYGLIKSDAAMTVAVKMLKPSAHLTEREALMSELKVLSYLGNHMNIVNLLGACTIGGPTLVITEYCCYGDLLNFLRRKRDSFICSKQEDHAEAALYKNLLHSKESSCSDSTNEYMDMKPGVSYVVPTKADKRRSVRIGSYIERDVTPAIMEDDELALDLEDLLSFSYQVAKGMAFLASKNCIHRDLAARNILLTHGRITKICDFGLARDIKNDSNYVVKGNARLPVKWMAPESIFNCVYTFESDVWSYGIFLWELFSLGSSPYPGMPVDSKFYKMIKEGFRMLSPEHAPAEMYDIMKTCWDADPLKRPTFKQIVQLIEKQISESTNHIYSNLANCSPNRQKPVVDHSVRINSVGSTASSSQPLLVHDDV
T1 sequence (P09619 whole entry): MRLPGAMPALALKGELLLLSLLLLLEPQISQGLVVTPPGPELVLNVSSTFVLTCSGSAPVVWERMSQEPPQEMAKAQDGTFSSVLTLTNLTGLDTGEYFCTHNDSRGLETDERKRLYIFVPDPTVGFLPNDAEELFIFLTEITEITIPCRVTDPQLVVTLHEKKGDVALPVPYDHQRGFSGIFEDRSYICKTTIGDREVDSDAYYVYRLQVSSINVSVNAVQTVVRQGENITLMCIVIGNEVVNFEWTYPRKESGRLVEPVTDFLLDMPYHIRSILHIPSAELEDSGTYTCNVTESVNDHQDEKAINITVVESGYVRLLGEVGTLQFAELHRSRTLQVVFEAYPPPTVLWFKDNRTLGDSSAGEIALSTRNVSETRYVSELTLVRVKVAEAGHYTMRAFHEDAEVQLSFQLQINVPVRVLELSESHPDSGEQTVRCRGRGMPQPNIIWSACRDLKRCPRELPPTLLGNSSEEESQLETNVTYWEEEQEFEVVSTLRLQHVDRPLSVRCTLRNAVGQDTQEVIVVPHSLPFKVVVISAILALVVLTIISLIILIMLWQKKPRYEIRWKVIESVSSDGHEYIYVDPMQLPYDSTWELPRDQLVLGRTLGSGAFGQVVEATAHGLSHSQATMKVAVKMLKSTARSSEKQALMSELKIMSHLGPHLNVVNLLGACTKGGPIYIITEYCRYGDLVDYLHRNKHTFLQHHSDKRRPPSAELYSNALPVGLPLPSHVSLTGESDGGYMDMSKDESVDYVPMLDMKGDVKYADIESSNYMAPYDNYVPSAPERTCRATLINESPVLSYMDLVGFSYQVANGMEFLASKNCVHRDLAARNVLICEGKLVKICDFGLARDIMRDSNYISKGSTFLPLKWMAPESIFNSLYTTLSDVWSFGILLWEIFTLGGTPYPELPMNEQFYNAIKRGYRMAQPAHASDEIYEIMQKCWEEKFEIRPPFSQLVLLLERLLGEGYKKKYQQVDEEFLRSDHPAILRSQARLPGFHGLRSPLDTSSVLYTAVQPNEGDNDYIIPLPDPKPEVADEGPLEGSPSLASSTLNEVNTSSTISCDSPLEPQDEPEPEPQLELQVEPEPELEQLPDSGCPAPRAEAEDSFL
Sequence of Mast/stem cell growth factor receptor Kit (Homo sapiens), P10721 [V559D] (P10721 whole entry V559D, the tested form may be a part): as the sequence (P10721 whole entry, the tested form may be a part) above, with V559D counted along it
Sequence of Platelet-derived growth factor receptor alpha (Homo sapiens) (P16234 whole entry): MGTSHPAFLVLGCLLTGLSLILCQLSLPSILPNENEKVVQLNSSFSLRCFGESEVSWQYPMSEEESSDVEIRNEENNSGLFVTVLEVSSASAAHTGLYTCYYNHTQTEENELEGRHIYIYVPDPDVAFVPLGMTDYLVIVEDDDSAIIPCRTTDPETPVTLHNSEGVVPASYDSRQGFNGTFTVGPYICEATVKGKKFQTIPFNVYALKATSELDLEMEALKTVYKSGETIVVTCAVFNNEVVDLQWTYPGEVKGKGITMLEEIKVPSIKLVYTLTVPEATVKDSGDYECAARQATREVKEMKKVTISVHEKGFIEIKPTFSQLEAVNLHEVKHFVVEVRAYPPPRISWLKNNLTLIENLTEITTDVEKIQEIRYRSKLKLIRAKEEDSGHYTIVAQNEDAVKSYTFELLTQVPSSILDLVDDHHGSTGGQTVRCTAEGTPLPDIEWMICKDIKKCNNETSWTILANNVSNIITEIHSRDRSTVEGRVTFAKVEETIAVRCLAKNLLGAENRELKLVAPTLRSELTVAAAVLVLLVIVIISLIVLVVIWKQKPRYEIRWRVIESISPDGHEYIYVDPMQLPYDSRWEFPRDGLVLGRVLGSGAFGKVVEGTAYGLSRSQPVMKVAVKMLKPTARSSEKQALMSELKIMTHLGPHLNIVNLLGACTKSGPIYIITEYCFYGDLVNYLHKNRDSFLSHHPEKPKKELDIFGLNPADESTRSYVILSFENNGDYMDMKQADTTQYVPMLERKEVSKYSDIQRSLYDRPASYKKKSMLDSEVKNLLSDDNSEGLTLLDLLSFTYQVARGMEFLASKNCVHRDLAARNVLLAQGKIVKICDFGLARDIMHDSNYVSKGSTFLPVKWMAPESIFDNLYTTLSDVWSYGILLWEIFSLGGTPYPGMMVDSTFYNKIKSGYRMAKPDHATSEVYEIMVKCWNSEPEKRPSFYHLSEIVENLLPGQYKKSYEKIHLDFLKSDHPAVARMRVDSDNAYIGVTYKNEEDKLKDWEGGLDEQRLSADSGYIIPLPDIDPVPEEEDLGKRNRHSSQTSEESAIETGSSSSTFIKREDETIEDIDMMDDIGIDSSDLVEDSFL

- inhibition [1]: Active
- inhibition [2]: Active
- inhibition [3]: inactive
- inhibition [4]: inactive
- inhibition [5]: Active
- inhibition [6]: Active
- AUC(0-t) [10]: 715 ng·h/mL
- MRT last [11]: 29 min
- MRT last [12]: 4.8 h
- Tmax [13]: 30 min
- Vd [14]: 3.22 L/kg
- Cmax [15]: 511 ng/mL
- Cmax [16]: 125 ng/mL
- inhibition [18]: Active
- inhibition [19]: Active
- GI50 [20]: 190 nM
- GI50 [21]: 40 nM
- inhibition [26]: Active
Structure (SMILES): Cc1ccc(NC(=O)c2cccc(C(F)(F)F)c2)cc1OC1CCN(C(=O)c2ccncc2)CC1
- Activity (GISTT1 [7]): Active
- Activity (GIST882): Active
- Activity (GIST48B [8]): inactive
- Activity (GIST48B [9]): inactive
- Activity (GISTT1 [17]): Active
- GI50 [22]: 21 nM
- GI50 [23]: 7.43 µM
- GI50 [24]: > 10 µM
- GI50 [25]: > 10 µM
